Results taken from publication PMC7985749 (CNS Drugs, 2021).

Experiments:
[1] = CSF pharmacokinetics substudy; format: in vivo, human; conditions: for Kp at 2 h / Kp at 6 h / Kp at 12 h / concentration at 2 h / concentration at 6 h / concentration at 12 h: male, human, oral; for Kp at 2 h / Kp at 6 h / Kp at 12 h: CSF / unbound plasma
In short: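 Open-label cohorts of healthy volunteers got a single oral dose of 2 or 4 mg. CSF and plasma were sampled predose and at preset timepoints, n = 3 subjects per timepoint. Levels were measured by GLP-validated LC-MS/MS: ethyl acetate liquid–liquid extraction, C18 column, positive ESI, deuterated internal standard. LLOQ was 50 pg/mL (CSF) and 10 pg/mL (plasma). Unbound plasma concentration was total corrected by an in vitro dialysis fraction unbound.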

[2] = 28-day GLP toxicology study in rats; conditions: rat, in vivo, oral
platelet levels = assay: Platelet levels; format: in vivo, human
In short: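 Young volunteers took the test compound or placebo orally once daily for 5 days, 0.2–4 mg/day; older adults took 2.5 mg/day. Platelets were counted in hematology safety blood samples at preset timepoints through 264 h and at follow-up, as % change from baseline. The MID limit included >50% platelet drop or grade ≥1 thrombocytopenia in >50% of active, not placebo, subjects. EC50 and EC80 came from a nonlinear exposure–response fit.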

Nc1nnc(CN[C@@H]2C[C@H]2c2ccc(OCc3ccccc3)cc2)o1 [vafidemstat]
Blood–brain barrier crossing ([1]; CSF cohort, quantifiable CSF concentrations from 2 h post-dose): shown to cross the human blood–brain barrier
Kp at 2 h ([1]; 2 mg): 0.78
Kp at 6 h ([1]; 2 mg): 0.74
Kp at 12 h ([1]; 2 mg): 0.92
Kp at 2 h ([1]; 4 mg): 0.69
Kp at 6 h ([1]; 4 mg): 0.83
Kp at 12 h ([1]; 4 mg): 0.91
concentration at 2 h ([1]; CSF, 2 mg): 0.239 ng/mL
concentration at 6 h ([1]; CSF, 2 mg): 0.181 ng/mL
concentration at 12 h ([1]; CSF, 2 mg): 0.17 ng/mL
concentration at 2 h ([1]; CSF, 4 mg): 0.387 ng/mL
concentration at 6 h ([1]; CSF, 4 mg): 0.734 ng/mL
concentration at 12 h ([1]; CSF, 4 mg): 0.55 ng/mL
concentration at 2 h ([1]; plasma (unbound), 2 mg): 0.316 ng/mL
concentration at 6 h ([1]; plasma (unbound), 2 mg): 0.248 ng/mL
concentration at 12 h ([1]; plasma (unbound), 2 mg): 0.186 ng/mL
concentration at 2 h ([1]; plasma (unbound), 4 mg): 0.59 ng/mL
concentration at 6 h ([1]; plasma (unbound), 4 mg): 0.871 ng/mL
concentration at 12 h ([1]; plasma (unbound), 4 mg): 0.609 ng/mL
NOAEL at 28 days [2]: 0.2 mg/kg
Maximum tolerated dose (platelet levels; MAD, 5 days): 2.5 mg/day
Minimum intolerable dose (MID) as defined per protocol (platelet levels; MAD, 5 days): 4 mg/day
Platelet levels (platelet levels; any SAD dose level or up to MAD dose III (1.0 mg/day)): no variations
Platelet level drops from baseline versus exposure (platelet levels; at Cmax,ss of ~ 100 ng/mL and AUCss of ~ 1000 ng·h/mL): ~ 50%
